Where “and” joins values, the source holds several entries; their conditions need not be identical. Equal values may be shown once.
Legend:
Set-up in all cases: species or system Hepacivirus hominis
NS3 [1] = target: T1, NS3 (Hepatitis C virus, UniProt A3EZJ3); experiment: Dissociation constant for HCV NS3 protease substrate binding site
Summary of the method: (§1)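 Uniformly 15N-labeled single-chain ns4a–ns3p, 0.2 mM, in 75 mM potassium phosphate pH 6.5, 20 mM DTT, 95/5% H2O/D2O, 0.015% sodium azide. Spectra were recorded with and without compound at several compound concentrations. KD and bound shift were fitted by nonlinear least squares to a single-site binding equation, with total compound and protein concentrations known.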

NS3 [2] = target: T1, NS3; experiment: Inhibition constant for HCV NS3 protease substrate binding site
NS3 [3] = target: T1, NS3; experiment: Dissociation constant for HCV NS3 protease substrate binding site; protein precipitation at 1:2 compound [100 uM]/protein ratio; summary of the method: as §1

T1 sequence (A3EZJ3 whole entry): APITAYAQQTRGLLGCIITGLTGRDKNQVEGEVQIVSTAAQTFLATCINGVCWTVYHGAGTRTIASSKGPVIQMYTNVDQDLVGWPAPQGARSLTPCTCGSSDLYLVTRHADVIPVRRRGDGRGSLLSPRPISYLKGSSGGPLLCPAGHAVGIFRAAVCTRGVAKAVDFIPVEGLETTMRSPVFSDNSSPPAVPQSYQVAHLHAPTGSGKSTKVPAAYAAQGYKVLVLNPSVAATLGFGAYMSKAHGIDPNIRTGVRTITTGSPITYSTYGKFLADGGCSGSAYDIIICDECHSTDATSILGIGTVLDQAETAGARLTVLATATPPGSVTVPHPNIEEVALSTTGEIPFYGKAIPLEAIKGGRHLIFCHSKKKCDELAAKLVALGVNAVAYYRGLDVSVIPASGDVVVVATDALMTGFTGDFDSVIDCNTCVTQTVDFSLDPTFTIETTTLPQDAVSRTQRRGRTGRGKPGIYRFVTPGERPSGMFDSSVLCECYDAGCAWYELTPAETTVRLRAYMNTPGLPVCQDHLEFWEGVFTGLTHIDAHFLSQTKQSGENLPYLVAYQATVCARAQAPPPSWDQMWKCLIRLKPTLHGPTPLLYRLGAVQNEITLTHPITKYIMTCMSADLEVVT

| Kd (NS3 [1]; read-out: Kd) | SMILES | further results |
| --- | --- | --- |
| ~1.9 µM | c1ccc2c(c1)NC1SCCCN21 (configuration not stated) | – |
| 55000 µM | O=C(CCCl)Nc1ccc(O)cc1 | – |
| > 250 µM | O=C(/C=N/O)Nc1ccc(C(=O)O)cc1 | – |
| ~230 µM | Nc1cc(O)nc(-c2cc(I)c(O)c(I)c2)n1 | – |
| > 40000 µM | Nc1ccc(C(=O)O)cc1 [AMINOBENZOIC ACID] | – |
| 8400 µM | CC1(C(=O)Nc2ccc(O)cc2)CC1 | – |
| > 20 µM | COc1ccc(C(=O)c2ccc[nH]2)cc1 | – |
| – | CCOC(=O)C(Cc1cc(I)c(O)c(I)c1)c1ccccc1 (configuration not stated) | Kd (NS3 [1]): Not Active |
| > 20000 µM | Nc1ccc(C(=O)c2ccc(N)cc2)cc1 | – |
| > 7000 µM | O=C(O)c1ccccc1Cc1ccc(O)cc1 | – |
| > 1600 µM | COc1c(I)cc(CC(C(=O)O)c2ccccc2)cc1I (configuration not stated) | – |
| > 30 µM and ~20 µM | Nc1ccc(C(=O)c2ccccc2)cc1 | – |
| > 60000 µM | COc1ccc(NC(=O)C2(C)CC2)cc1 | – |
| > 8000 µM | COc1ccc(CC(C(=O)O)c2ccccc2)cc1 (configuration not stated) | – |
| 12000 µM | CN(C)C(=O)Nc1ccc(O)c(C(F)(F)F)c1 | – |
| 22000 µM | COc1ccc(NC(=O)c2ccccc2C(=O)O)cc1 | – |
| – | CC(C)(C)OC(=O)N[C@H](Cc1cc(I)c(O)c(I)c1)C(=O)O | Kd (NS3 [1]): Active; Ki (NS3 [2]): 260 µM |
| 34000 µM | CCC(=O)Nc1ccc(O)cc1 [PARAPROPAMOL] | – |
| – | Cc1ccc(S(=O)(=O)NNC(=S)c2ccccc2)cc1 | Ki (NS3 [2]): 650 µM |
| 1600 µM | O=C(O)c1ccccc1C(=O)c1ccc(O)cc1 | – |
| 1000 µM | O=C(O)c1cc2cccc(Br)c2[nH]1 | – |
| 2.9 µM | O=C(O)c1cc2cc(F)ccc2[nH]1 [5-FLUOROINDOLE-2-CARBOXYLIC ACID] | – |

| Kd (NS3 [1]; read-out: Kd) | SMILES | further results |
| --- | --- | --- |
| 7000 µM | O=C(O)c1ccccc1Oc1ccc(Cl)cc1 | – |
| 1600 µM | Cc1ccc(C(=O)c2ccccc2C(=O)O)cc1 | – |
| 1000 µM | COc1ccc(C(=O)c2ccccc2C(=O)O)cc1 | – |
| > 10000 µM | O=C(O)c1ccccc1C(=O)c1cccc(Cl)c1 | – |
| 420 µM | O=C(O)c1cc(I)c(O)c(I)c1 | Ki (NS3 [2]): 600 µM |
| 90 µM | O=C(O)CCc1cc(I)c(O)c(I)c1 | Ki (NS3 [2]): 80 µM |
| > 600 µM | O=C(O)c1cc(Br)ccc1C(=O)c1ccc(O)cc1 | – |
| 8000 µM | CC(C)C(=O)Nc1ccc(O)c(C(F)(F)F)c1 | – |
| 70000 µM | Nc1ccc(C(=O)c2cccnc2N)cc1 | – |
| 2200 µM | O=C(O)c1cc2cc(Cl)ccc2o1 | – |
| – | CC(=O)N[C@H](Cc1cc(I)c(O)c(I)c1)C(=O)O | Kd (NS3 [1]): Active; Ki (NS3 [2]): 210 µM |
| ~4000 µM | O=C(O)c1ccccc1C(=O)c1ccc(F)cc1 | – |
| – | CC(C)(C)OC(=O)c1ccccc1C(=O)c1ccc(OCCCOC(=O)N[C@@H](Cc2cc(I)c(O)c(I)c2)C(=O)OC(C)(C)C)cc1 | Ki (NS3 [2]): 1 µM |
| 1700 µM | O=C(O)c1cc2ccccc2s1 | – |
| 100000 µM | Cc1ccc(N)cc1NC(=O)c1ccc(N)cc1 | – |
| > 10000 µM | CN(C)C(=O)c1cccc(C(=O)c2ccc(Cl)cc2)c1C(=O)O | – |
| 70000 µM | COc1ccc(NC(=O)C(C)C)cc1 | – |
| 110 µM | O=C(O)C(Cc1cc(I)c(O)c(I)c1)c1ccccc1 (configuration not stated) [IODOALPHIONIC ACID] | Ki (NS3 [2]): 140 µM |
| > 8000 µM | O=C(O)C(Cc1ccc(O)cc1)c1ccccc1 (configuration not stated) | – |
| > 8000 µM | Nc1ccc(CC(C(=O)O)c2ccccc2)cc1 (configuration not stated) | – |
| – | O=C(c1ccc(Cl)cc1)c1cccc(Cl)c1C(=O)O | Kd (NS3 [1]): Insoluble |
| 6400 µM | O=C(O)c1cc2ccccc2o1 | – |

| Kd (NS3 [1]; read-out: Kd) | SMILES | further results |
| --- | --- | --- |
| > 10000 µM | COC(=O)c1cccc(C(=O)c2ccc(Cl)cc2)c1C(=O)O | – |
| > 2500 µM | COC(=O)[C@H](N)Cc1cc(I)c(O)c(I)c1 | – |
| 1400 µM | O=C(O)c1cc2cccc(Cl)c2[nH]1 | – |
| – | CC(C)(C)OC(=O)N[C@@H](Cc1cc(I)c(O)c(I)c1)C(=O)O | Kd (NS3 [1]): Active; Ki (NS3 [2]): 310 µM |
| 1200 µM | Cc1ccc2[nH]c(C(=O)O)cc2c1 | – |
| > 100 µM | COc1ccc(NC(=O)C(C)(C)C)cc1 | – |
| > 8000 µM | O=C(O)C(Cc1cc(Br)c(O)c(Br)c1)c1ccccc1 (configuration not stated) | – |
| > 20000 µM | COc1ccc(C(=O)C2CC2)cc1 | – |
| 200 µM | O=C(O)c1cc2cc(Br)ccc2[nH]1 | – |
| 4000 µM | O=C(O)c1ccccc1C(=O)c1ccc(C(F)(F)F)cc1 | – |
| > 20000 µM | CC(=O)c1ccc(OCC(=O)O)cc1 | – |
| – | Oc1c(I)cc(CCc2ccncc2)cc1I | Kd (NS3 [1]): Not Active |
| 40 µM | O=C(O)CC(c1ccccc1)c1cc(I)c(O)c(I)c1 (configuration not stated) | Ki (NS3 [2]): 100 µM |
| > 20000 µM | COc1ccc(N)cc1NC(=O)c1ccc(N)cc1 | – |
| > 7000 µM | O=C(O)c1ccccc1Cc1ccc(Cl)cc1 | – |
| 12000 µM | O=C(O)c1cc2ccccc2[nH]1 [INDOLE-2-CARBOXYLIC ACID] | – |
| – | O=C(N[C@@H](Cc1cc(I)c(O)c(I)c1)C(=O)O)OCCCOc1ccc(C(=O)c2ccccc2C(=O)O)cc1 | Ki (NS3 [2]): 0.8 µM |
| 800 µM | O=C(O)c1cc2c(Cl)cccc2[nH]1 | – |
| – | O=C(O)C(Cc1cc(I)c(O)c(I)c1)c1ccc(-c2ccccc2)cc1 (configuration not stated) | Kd (NS3 [3]): No Delta CS |
| 8000 µM | CON(C)C(=O)Nc1ccc(O)c(C(F)(F)F)c1 | – |
| 8000 µM | COc1ccc2sc(C(=O)O)cc2c1 | – |
| – | COc1ccc(C(=O)c2cc(OC)ccc2C(=O)O)cc1 | Kd (NS3 [1]): Insoluble |

| Kd (NS3 [1]; read-out: Kd) | SMILES | further results |
| --- | --- | --- |
| 400 µM | O=C(O)c1cc2ccc(Cl)cc2[nH]1 | – |
| 140 µM | O=C(O)CCCc1cc(I)c(O)c(I)c1 | Ki (NS3 [2]): 180 µM |
| 300 µM | O=C(O)c1cc2cc(Cl)ccc2[nH]1 [5-CHLOROINDOLE-2-CARBOXYLIC ACID] | – |
| > 210000 µM | CNC(=O)Nc1ccc(C(=O)O)cc1 | – |
| 690 µM | CC1(C(=O)Nc2ccc(O)c(C(F)(F)F)c2)CC1 | – |
| > 20000 µM | Cc1ccc(NC(=O)c2ccc(N)cc2)c(N)c1 | – |
| > 8000 µM | O=C(O)C(Cc1cc([N+](=O)[O-])c(O)c([N+](=O)[O-])c1)c1ccccc1 (configuration not stated) | – |
| 4000 µM | O=C(O)Cc1ccccc1C(=O)c1ccc(Cl)cc1 | – |
| 20000 µM | Nc1ccc(C(=O)Nc2ccc(Cl)c(N)c2)cc1 | – |
| > 110000 µM | COc1ccc(NC(=O)CCC(=O)O)cc1 | – |
| > 20000 µM | CC(=O)c1ccc(OCCC(=O)O)cc1 | – |
| 17000 µM | CC(C)C(=O)Nc1ccc(O)cc1 | – |
| > 5000 µM | Cc1ccc(C(=O)O)c(C(=O)c2ccc(O)cc2)c1 | – |
| 4000 µM | COc1ccc2[nH]c(C(=O)O)cc2c1 | – |
| 7000 µM | O=C(O)c1ccccc1Oc1ccc(F)cc1 | – |
| ~3 µM | O=C(O)c1ccccc1C(=O)c1ccc(Cl)cc1 | – |
| – | O=C(O)C(Cc1cc(I)c(O)c(I)c1)c1ccc2ccccc2c1 (configuration not stated) | Kd (NS3 [3]): No Delta CS |
| – | CC(C)c1ccc(C(Cc2cc(I)c(O)c(I)c2)C(=O)O)cc1 (configuration not stated) | Kd (NS3 [3]): No Delta CS |
| > 8000 µM | O=C(O)COc1c(I)cc(CC(C(=O)O)c2ccccc2)cc1I (configuration not stated) | – |
| > 10000 µM | O=C(O)c1ccc(O)cc1C(=O)c1ccc(O)cc1 | – |
| 40000 µM | O=C(O)CCCc1ccc(C(=O)c2ccccc2C(=O)O)cc1 | – |

| SMILES | Kd (NS3 [1]; read-out: Kd) | further results |
| --- | --- | --- |
| Cn1c(C(=O)O)cc2ccccc21 | 8100 µM | – |
| O=C(O)C(F)(F)C(F)(F)C(=O)O | ~5.2 µM | – |

— ChEMBL document CHEMBL1148307, “Non-peptidic small-molecule inhibitors of the single-chain hepatitis C virus NS3 protease/NS4A cofactor complex discovered by structure-based NMR screening” (J Med Chem, 2004)
